Holding throughout (format): cell-based
Experiment [1] concerns the target T1, Piezo1 (Mus musculus, UniProt E2JF22). As to the kind of experiment: Outside-out patch recording of pressure-evoked Piezo1 currents.
In experiment [2] the target is T1, Piezo1. The conditions noted are these: 3.0 μM; Piezo1 in HEK293 cells; n=3 S.D.; SD.
Experiment [3] has as its system TREK-1. As to the kind of experiment: Outside-out patch recording of mechanosensitive TREK-1 currents. Conditions: extracellular peptide; outside-out patches of cells transfected with TREK-1. The gist of the method:
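HEK293 cells transfected with TREK-1 plasmid (250 ng, FuGENE) were recorded 24-48 h later in outside-out patches at room temperature. Extracellular (mM): 145 NaCl, 5 KCl, 3 MgCl2, 10 HEPES, 0.1 CaCl2, pH 7.3. Internal: 133 KCl, 10 HEPES, 5 EGTA, 3 MgCl2. Pressure pulses came from a high-speed pressure clamp. D and L peptide forms were perfused. Sampling was 10 kHz, filtered at 2 kHz.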

T1 sequence (E2JF22 whole entry): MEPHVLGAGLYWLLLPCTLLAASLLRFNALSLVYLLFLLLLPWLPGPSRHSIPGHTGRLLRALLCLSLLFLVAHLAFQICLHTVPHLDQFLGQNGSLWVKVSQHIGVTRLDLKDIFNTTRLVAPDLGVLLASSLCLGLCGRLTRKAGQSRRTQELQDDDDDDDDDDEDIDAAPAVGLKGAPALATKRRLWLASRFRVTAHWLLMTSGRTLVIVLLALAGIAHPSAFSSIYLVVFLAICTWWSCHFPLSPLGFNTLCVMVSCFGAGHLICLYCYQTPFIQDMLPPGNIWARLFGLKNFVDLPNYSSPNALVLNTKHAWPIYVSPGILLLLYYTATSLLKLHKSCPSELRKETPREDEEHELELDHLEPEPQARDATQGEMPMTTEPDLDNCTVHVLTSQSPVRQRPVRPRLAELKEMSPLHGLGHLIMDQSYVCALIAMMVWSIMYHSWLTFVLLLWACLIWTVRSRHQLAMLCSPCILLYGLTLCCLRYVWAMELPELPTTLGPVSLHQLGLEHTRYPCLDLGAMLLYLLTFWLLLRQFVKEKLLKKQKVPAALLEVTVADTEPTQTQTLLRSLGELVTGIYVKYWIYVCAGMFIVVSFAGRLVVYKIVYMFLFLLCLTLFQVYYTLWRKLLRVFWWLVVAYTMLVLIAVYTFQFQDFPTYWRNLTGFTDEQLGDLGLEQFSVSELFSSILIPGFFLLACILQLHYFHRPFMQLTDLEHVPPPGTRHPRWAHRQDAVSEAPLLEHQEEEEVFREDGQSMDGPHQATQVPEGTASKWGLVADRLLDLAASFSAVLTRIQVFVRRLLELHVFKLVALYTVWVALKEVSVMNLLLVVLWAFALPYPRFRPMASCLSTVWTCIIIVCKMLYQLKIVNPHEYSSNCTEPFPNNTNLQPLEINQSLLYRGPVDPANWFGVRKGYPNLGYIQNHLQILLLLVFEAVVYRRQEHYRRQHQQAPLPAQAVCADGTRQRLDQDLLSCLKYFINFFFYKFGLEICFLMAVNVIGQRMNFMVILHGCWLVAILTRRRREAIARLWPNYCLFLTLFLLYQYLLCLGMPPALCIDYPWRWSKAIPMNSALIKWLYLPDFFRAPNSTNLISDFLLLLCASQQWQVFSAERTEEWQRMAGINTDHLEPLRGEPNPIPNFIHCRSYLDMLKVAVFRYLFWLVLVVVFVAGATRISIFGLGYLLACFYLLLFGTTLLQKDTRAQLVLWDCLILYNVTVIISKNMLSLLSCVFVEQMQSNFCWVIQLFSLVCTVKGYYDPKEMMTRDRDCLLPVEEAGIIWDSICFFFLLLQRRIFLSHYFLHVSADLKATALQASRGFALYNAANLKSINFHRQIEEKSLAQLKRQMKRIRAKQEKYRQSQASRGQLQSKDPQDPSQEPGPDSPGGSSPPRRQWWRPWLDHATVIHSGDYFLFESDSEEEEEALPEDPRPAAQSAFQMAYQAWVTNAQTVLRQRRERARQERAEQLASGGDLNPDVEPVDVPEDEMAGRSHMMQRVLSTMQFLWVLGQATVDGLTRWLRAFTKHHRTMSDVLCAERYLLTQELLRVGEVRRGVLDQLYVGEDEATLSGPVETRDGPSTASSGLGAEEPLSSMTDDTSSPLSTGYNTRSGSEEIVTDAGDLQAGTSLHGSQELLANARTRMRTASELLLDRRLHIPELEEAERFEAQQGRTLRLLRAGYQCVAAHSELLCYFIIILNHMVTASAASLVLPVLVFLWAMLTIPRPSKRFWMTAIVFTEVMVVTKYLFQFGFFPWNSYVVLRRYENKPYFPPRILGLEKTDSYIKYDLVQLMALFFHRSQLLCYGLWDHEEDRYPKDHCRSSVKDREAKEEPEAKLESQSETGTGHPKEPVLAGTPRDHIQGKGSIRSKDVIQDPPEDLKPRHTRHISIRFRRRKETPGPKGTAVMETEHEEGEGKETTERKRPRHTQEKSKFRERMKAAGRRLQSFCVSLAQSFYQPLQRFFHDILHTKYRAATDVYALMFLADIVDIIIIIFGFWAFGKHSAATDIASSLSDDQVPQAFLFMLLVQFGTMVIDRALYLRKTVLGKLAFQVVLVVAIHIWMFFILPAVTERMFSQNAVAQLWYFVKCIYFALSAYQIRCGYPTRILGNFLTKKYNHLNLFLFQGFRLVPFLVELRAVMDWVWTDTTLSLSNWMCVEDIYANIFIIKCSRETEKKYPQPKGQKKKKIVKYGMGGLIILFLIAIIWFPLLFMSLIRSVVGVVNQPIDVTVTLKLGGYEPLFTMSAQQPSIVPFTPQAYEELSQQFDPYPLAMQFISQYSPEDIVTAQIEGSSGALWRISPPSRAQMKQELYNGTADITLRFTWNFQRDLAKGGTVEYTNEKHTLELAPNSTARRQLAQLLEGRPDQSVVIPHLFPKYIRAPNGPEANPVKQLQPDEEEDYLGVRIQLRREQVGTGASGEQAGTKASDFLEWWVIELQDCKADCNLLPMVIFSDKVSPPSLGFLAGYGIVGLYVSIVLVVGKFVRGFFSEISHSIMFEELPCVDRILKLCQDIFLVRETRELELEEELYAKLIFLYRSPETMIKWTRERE

With `[H]/N=C(/N)N[C@H]1[C@H](O)[C@@H](O)[C@H](O[C@@H]2O[C@@H](C)[C@](O)(C=O)[C@H]2O[C@@H]2O[C@@H](CO)[C@H](O)[C@@H](O)[C@@H]2NC)[C@@H](N/C(N)=N\[H])[C@@H]1O` [streptomycin], the “mode of inhibition of Piezo1” value in experiment [1] (1 mM applied for 90 seconds to resting outside-out patches, Figure S2 B) is “open channel blocker”.

For the compound D-GsMTx4, in experiment [1] (outside-out patches, 2.5 μM, n=5, Figure 1C, normalized data), the “inhibition of peak currents” value is reported as 29 ± 9%. For the same compound, the “inhibition of whole cell mechanosensitive currents” value in experiment [2] came to 70±6%. The “inhibition of TREK-1 mechanosensitive currents” value in experiment [3] is given as “no inhibition”.

Source of the values: PMC3169095 (Biochemistry, 2011).
